# Measurements from different studies.
# Compare with care: the assays were run in different laboratories.
# Target: Homeodomain-interacting protein kinase 2 (HIPK2, Homo sapiens, UniProt Q9H2X6)
# Read-out: enzyme activity
# Mode: inhibitor
Compound,assay,setting,remaining activity
O=C(O)c1ccc2c(c1)nc(NCCc1ccccc1)c1ncncc12,radiometric,1 µM,7%
CC(C)(O)[C@H]1CC[C@H](Nc2ccc3ncc(-c4cccc(C(F)(F)F)c4)n3n2)CC1,,1 µM,70.3%
O=C(O)c1ccc2c(c1)nc(NCCc1cccc(F)c1)c1ncncc12,radiometric,1 µM,6%
Cc1ccc(C(=O)Nc2ccc(CN3CCN(C)CC3)c(C(F)(F)F)c2)cc1C#Cc1cnc2cccnn12,,23.5 nM,100%
Nc1nc(NC2CCCCC2)sc1C(=O)c1ccccc1,,10 µM,64%
CC(C)(C)c1nc2c(s1)c1nc(N)ncc1c1ccc(NS(=O)(=O)c3c(F)cccc3F)c(F)c12,radiometric,1 µM,80%
COc1cc(Cl)c(C(=O)N[C@@H](CN[C@H]2CC[C@@H](N)CC2)Cc2ccc(C#N)cc2)cc1-c1ccc(CN[C@H](C)c2ccc(C)cc2)o1,,1 µM,105%
CC(C)(C)C(=O)c1sc(NC2CCCCC2)nc1N,,10 µM,79%
O=C(Nc1cnn(-c2csc(C(=O)NC3COC3)c2)c1)Nc1c(F)cccc1Cl,,5 µM,92.6%
Oc1cccc(-c2nc(N3CCOCC3)c3oc4ncccc4c3n2)c1,,10 µM,18%
Cc1sc(C(=O)NC2COC2)cc1-n1cc(NC(=O)Nc2c(F)cccc2Cl)cn1,,10 µM,103%
COc1cc(Nc2cnc(C#N)c(O[C@H](C)CN(C)C)n2)ncc1-c1cnn(C)c1,radiometric,1 µM,89%
O=C(O)c1ccc2c(c1)nc(NCCc1ccccc1)c1ccncc12,radiometric,1 µM,4%
